Data set [1] can be described thus: Downregulation of PPAR-gamma mRNA level in mouse 3T3L1 cells at 0.3 to 3 uM after 24 hrs by RT-PCR analysis. It counts as functional, cell-based. The conditions noted are these: 3T3-L1. The method in brief: (§1)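 3T3-L1 preadipocytes in adipogenic cocktail with compound (0.3-3.0 µM; 3 µM for the 2 h and 24 h time course). Total RNA extracted, cDNA made from 1 µg RNA with oligo primer, then PCR: 95 °C 10 min, 35 cycles of 95 °C 30 s, annealing 45 s, 72 °C 1 min, final 72 °C 10 min. Normalized to actin; n = 3.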

In a further data set the test system is HeLa. The data set is described as follows: Drug uptake in human HeLa cells measured from 5 mins to 1 hr by fluorescence analysis. The data set is classed as ADME, cell-based.
The subject of data set [2] is 3T3-L1. The experiment in a line: Inhibition of cell differentiation in mouse 3T3L1 cells assessed as delayed time point of cell contact inhibition at 0.5 uM for 9 days. It counts as functional. The method in brief:
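3T3-L1 preadipocytes were induced to differentiate (IBMX/dexamethasone/insulin for 3 days, then insulin) with compound added from day 0 at 0.5 or 5 µM; DMSO vehicle served as control. Cells were collected and counted every day to follow proliferation and to find when contact inhibition resumed.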

Data set [3] relates to 3T3-L1. The data set is described as follows: Inhibition of adipogenesis in mouse 3T3L1 cells assessed as reduction in mature adipocytes number at 1 uM measured during 0 to 3,0 to 6,0 to 9, 3 to 6, 3 to 9 and 6 to 9 days by oil red O staining based microscopic analysis. It counts as functional, cell-based. The method in brief: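 Differentiation was induced two days post-confluence (day 0) with IBMX/dexamethasone/insulin for 3 days, then insulin medium. Compound at 1 µM was present during days 0-3, 0-6, 0-9, 3-6, 3-9 or 6-9. On day 9, cells were fixed in 4% formaldehyde, stained with Oil Red O for 30 min, and imaged by microscopy. A TG assay was also run; DMSO vehicle served as control.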

Data set [4] deals with T1, Serine/threonine-protein kinase STK11 (Mus musculus) (UniProt Q9WTK7).
T1 sequence (whole entry): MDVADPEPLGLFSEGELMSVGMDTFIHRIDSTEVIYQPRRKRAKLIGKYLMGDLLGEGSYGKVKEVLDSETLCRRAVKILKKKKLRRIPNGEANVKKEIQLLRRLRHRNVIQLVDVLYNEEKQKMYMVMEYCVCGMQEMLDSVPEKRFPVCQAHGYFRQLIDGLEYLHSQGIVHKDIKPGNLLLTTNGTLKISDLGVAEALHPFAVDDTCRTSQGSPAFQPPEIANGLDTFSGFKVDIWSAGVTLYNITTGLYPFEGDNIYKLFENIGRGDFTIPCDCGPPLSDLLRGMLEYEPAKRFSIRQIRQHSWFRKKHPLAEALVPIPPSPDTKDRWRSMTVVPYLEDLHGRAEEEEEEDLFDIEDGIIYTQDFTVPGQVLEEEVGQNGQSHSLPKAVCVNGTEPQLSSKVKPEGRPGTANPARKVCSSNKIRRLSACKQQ
The data set is described as follows: Activation of LKB1-mediated ACC in mouse 3T3L1 cells assessed as increase in phophorylated ACC level at 3 uM after 3 days by western blot analysis. It counts as cell-based. The conditions noted are these: 3T3-L1.

Data set [5] concerns 3T3-L1. The experiment in a line: Induction of apoptosis in mouse 3T3L1 cells assessed as late apoptotic cells at 3 uM after 24 hrs by annexin-V-FITC and PI staining based flow cytometry (reference value: 0.03%). It counts as functional.
A short description of data set [6]: Downregulation of SCD-1 level in mouse 3T3L1 cells after 6 days by western blot analysis. The data set is classed as functional, cell-based. The conditions noted are these: 3T3-L1. An outline of the steps:
(§2)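 3T3-L1 preadipocytes incubated in adipogenic cocktail with or without compound (0.3, 1.0, 3.0 µM) for the stated periods. Protein levels measured by Western blot (RIPA lysis, PVDF, BSA block, primary 16 h at 4 °C, HRP secondary), normalized to GAPDH/Tubulin and expressed relative to controls; n = 3.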
For orientation: A western blot detects proteins with antibodies after separation by electrophoresis.

The test system of another data set is HepG2. The data set is described as follows: Decrease in triglyceride level in human HepG2 cells after 24 hrs by GPO-POD assay in presence of 0.5 mM oleic acid sodium. The data set is classed as functional, cell-based. An outline of the steps:
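HepG-2 cells seeded, then after 24 h exposed to 0.5 mM oleic acid sodium plus compound (1 µM; dose series up to 10 µM) for 24 h, DMSO vehicle. Cells lysed in 0.2% Triton X-100 for 1 h, sonicated, centrifuged. Triglyceride measured by GPO-POD kit and cholesterol by kit, both normalized to BCA protein; n = 3.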

Data set [7] can be described thus: Cell cycle arrest in mouse 3T3L1 cells assessed as number of cells at S phase at 3 uM after 24 hrs by flow cytometry (reference value: 18.1%). The data set is classed as functional, cell-based. The conditions noted are these: 3T3-L1. In general terms: A flow cytometer gives signals particle by particle.
The nature of data set [8]: Downregulation of C/EBP alpha mRNA level in mouse 3T3L1 cells at 0.3 to 3 uM after 24 hrs by RT-PCR analysis. It counts as functional, cell-based. The conditions noted are these: 3T3-L1. An outline of the steps:
as §1

The nature of data set [9]: Downregulation of C/EBP beta mRNA level in mouse 3T3L1 cells at 3 uM after 2 and 24 hrs by RT-PCR analysis. It counts as functional, cell-based. To be noted: 3T3-L1. An outline of the steps: as §1
Data set [10] is described as follows: Downregulation of C/EBP alpha level in mouse 3T3L1 cells at 0.3 to 3 uM after 3 days by western blot analysis. It counts as functional, cell-based. To be noted: 3T3-L1. The method in brief: as §2
Data set [11] can be described thus: Cell cycle arrest in mouse 3T3L1 cells assessed as number of cells at G0/G1 phase at 0.3 uM after 24 hrs by flow cytometry (reference value: 37.6%). The data set is classed as functional, cell-based. To be noted: 3T3-L1.
Data set [12] concerns 3T3-L1. The experiment in a line: Induction of apoptosis in mouse 3T3L1 cells assessed as late apoptotic cells at 0.3 uM after 24 hrs by annexin-V-FITC and PI staining based flow cytometry (reference value: 0.03%). The data set is classed as functional.
The test system of data set [13] is 3T3-L1. The experiment in a line: Induction of apoptosis in mouse 3T3L1 cells assessed as early apoptotic cells at 1 uM after 24 hrs by annexin-V-FITC and PI staining based flow cytometry (reference value: 0.56%). The data set is classed as functional.
Data set [14] can be described thus: Cell cycle arrest in mouse 3T3L1 cells assessed as number of cells at G0/G1 phase at 3 uM after 24 hrs by flow cytometry (reference value: 37.6%). The data set is classed as functional, cell-based. To be noted: 3T3-L1.

Each structure is given as a SMILES string. Active and inactive are the calls of the source. The rule behind the calls is not given here.

Consider one compound from ChEMBL document CHEMBL3734704, “Synthesis and Biological Evaluation of Novel Bouchardatine Derivatives as Potential Adipogenesis/Lipogenesis Inhibitors for Antiobesity Treatment” (J Med Chem, 2015).

For the compound `O=Cc1c(-c2nc(NCCN3CCCC3)c3ccccc3n2)[nH]c2ccccc12`, the inhibition result (in data set [1]; with 3T3-L1 [3]; in data set [8]; in data set [9]; in [10]) was “Active” in each case. Further, the Drug uptake entry in the data set with HeLa is given as “Active”. For the same compound, the Time in the data set with 3T3-L1 [2] was determined as 6 days. Further, the result in data set [4] was Active. For the same compound, the Activity turned out to be 0.42% in the data set with 3T3-L1 [5]; 3.3% in data set [7]; 51.8% in data set [11]; 0.47% in the data set with 3T3-L1 [12]; 0.84% in the data set with 3T3-L1 [13]; 33.5% in data set [14]. The inhibition result (in [6]; in the data set on HepG2) was “Dose-dependent effect” in each case.
